Bioassay records: PubChem, several laboratories
OX1R antag-1 = antagonists of human orexin 1 receptor; O43613; CHO/OX1R cells, Fluo-8 calcium fluorescence, orexin A; inhibition, % at 5 µM; hit rate 0.43% among 330,000;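 active means inhibition above its plate's threshold, mean inhibition of all tested compounds on the plate plus 3 SD, cut at about 37% in these data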;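 further: 0% = orexin A challenge wells and 100% = SB-334867-A antagonist wells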
Target sequence (O43613 whole entry, looked up): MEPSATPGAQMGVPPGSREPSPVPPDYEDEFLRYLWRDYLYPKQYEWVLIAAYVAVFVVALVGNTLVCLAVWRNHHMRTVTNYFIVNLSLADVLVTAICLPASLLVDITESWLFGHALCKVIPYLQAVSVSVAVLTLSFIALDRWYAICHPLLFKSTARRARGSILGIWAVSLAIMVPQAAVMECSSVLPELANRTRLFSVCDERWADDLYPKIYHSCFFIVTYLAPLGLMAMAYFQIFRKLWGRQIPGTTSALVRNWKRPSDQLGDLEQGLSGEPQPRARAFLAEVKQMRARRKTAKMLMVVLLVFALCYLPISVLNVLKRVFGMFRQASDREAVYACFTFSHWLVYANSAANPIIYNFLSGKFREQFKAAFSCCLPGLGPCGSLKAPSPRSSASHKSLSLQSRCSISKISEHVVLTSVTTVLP
MPTP inh = inhibitors of mitochondrial permeability transition pore; isolated mouse mitochondria, Ca2+ swelling absorbance, 30 min; inhibition, % at 10 µM; hit rate 1.4% among 360,000; AID 602449;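 active means inhibition of 50% or more, scaled per plate between neutral and stimulator controls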;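 further: 0% = DMSO wells given calcium and 100% = 1 mM EGTA wells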
GPR7 antagonist = antagonists of human GPR7 (neuropeptides B/W receptor 1) | hit rate 1.1% among 290,000 | inhibition, % at 4.4 µM | GPR7-expressing cells, fluorescence antagonist assay; in the data active means inhibition above about 16%, passing the limit was not always enough;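 further: cells stimulated with the agonist NPW; 0% = agonist with vehicle and 100% = vehicle without agonist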
OX1R antag-2 = antagonists of human orexin 1 receptor (OX1R). O43613. inhibition, % at 6.6 µM. OX1R-expressing cells, FRET antagonist read-out. hit rate 1.8% among 330,000; in the data active means inhibition mostly above about 38%, no sharp cut-off; inactive means mostly below about 40%;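 further: 0% = agonist challenge alone and 100% = reference antagonist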
CHO parental Ca = signal in parental CHO cells, OX1R antagonist counter-screen. parental CHO-K1, ATP-induced calcium, Fluo-8 fluorescence. inhibition, % at 5.6 µM. hit rate 0.63% among 330,000. AID 463079;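 active means inhibition above that plate's mean sample inhibition plus 3 SD, cut at about 26% in these data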;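 further: 0% = ATP-challenged DMSO wells and 100% = DMSO wells without ATP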
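Material: Parental CHO cells | Reagent: ATP | Compound dosing: Single nominal dose of 5.6 µM per compound | Detection: Intracellular calcium via Fluo-8 no-wash fluorescent dye | Read-out: % inhibition of ATP-induced calcium mobilization | Benchmarks: Low control ATP plus DMSO, high control DMSO only | Replicates: Singlicate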
OX1R HTRF confirm = confirmation of human orexin 1 receptor antagonists, HTRF format; shares compounds with OX1R antag-2; OX1R-expressing cells, HTRF antagonist assay; hit rate 49% among 1,800; AID 492964; inhibition, % at 6.6 µM; in the data active means inhibition above about 55%;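 further: CHO cells expressing OX1R stimulated with orexin A at about EC80; 0% = agonist challenge alone and 100% = reference antagonist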
CHO-K1 HTRF cnt = counter-screen for OX1R antagonists: effect in parental CHO-K1 cells; shares compounds with OX1R antag-2; HTRF counterscreen; inhibition, % at 6.6 µM; hit rate 48% among 1,800; in the data active means inhibition above about 17%;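 further: 0% = agonist challenge with vehicle and 100% = vehicle alone without agonist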
Starred values were filed as active, the others as inactive; ! = not confirmed by another sample. The list is not random: actives were taken first. Their share in the collection is about 3.8%.

Screening Cc1nc2c(ccc3nc(NC(=O)Cc4ccccc4)sc32)s1 returned OX1R antag-1 5, MPTP inh 2, GPR7 antagonist -7, OX1R antag-2 77*, CHO parental Ca -18, OX1R HTRF confirm 89* and CHO-K1 HTRF cnt 3.
Cc1ncc(CO)c2cc(C(N)=O)c(=Nc3ccccc3)oc12 was read as OX1R antag-1 -19, MPTP inh 0, GPR7 antagonist 6, OX1R antag-2 150*, CHO parental Ca -13, OX1R HTRF confirm 31 and CHO-K1 HTRF cnt 42*.
Screening COC(=O)C(NC(=O)c1ccccc1)(Nc1cc(C)cc(C)n1)C(F)(F)F (configuration not stated) returned OX1R antag-1 -30, MPTP inh 0, GPR7 antagonist -5, OX1R antag-2 21 and CHO parental Ca -18.
O=C(Cn1cnc2ccccc2c1=O)NCCCN1CCCC1=O was read as OX1R antag-1 3, MPTP inh -1, OX1R antag-2 -2 and CHO parental Ca -3.
Screening CCN=c1scc(-c2ccc(F)cc2)n1/N=C/c1ccccn1 returned OX1R antag-1 -4, MPTP inh 4, GPR7 antagonist 1, OX1R antag-2 6 and CHO parental Ca 11.
For CC1CCC(NC(=O)CN2C(=O)c3cccnc3Oc3ccc(Cl)cc32)CC1 (configuration not stated) the results were OX1R antag-1 -44, MPTP inh 1, GPR7 antagonist 5, OX1R antag-2 14 and CHO parental Ca -29.
Screening O=C(CN1CCN(c2ccc(O)cc2)CC1)Nc1cc([N+](=O)[O-])ccc1Cl returned OX1R antag-1 8, MPTP inh -1, GPR7 antagonist -4, OX1R antag-2 79*, CHO parental Ca -7, OX1R HTRF confirm 32 and CHO-K1 HTRF cnt 47*.
Screening CCOc1ccc(/C=C2\SC(=S)N(NS(=O)(=O)c3ccc(C)cc3)C2=O)cc1OC returned OX1R antag-1 -20, MPTP inh 7, GPR7 antagonist -19, OX1R antag-2 56 and CHO parental Ca -10.
Screening COc1cc(NC(=O)c2cc(Cl)ccc2Cl)ccc1-c1cc2ccccc2oc1=O returned OX1R antag-1 -16, MPTP inh 1, GPR7 antagonist -14, OX1R antag-2 14 and CHO parental Ca -13.
`OC[C@@H]1CN(Cc2ccccc2)C[C@H](n2cnc3c(Nc4ccccc4)ncnc32)O1` gave MPTP inh -1.
For COC(=O)[C@H]1C[C@@H]1[C@H](NS(=O)(=O)c1ccc2ccccc2c1)c1ccccc1 the results were OX1R antag-1 -6, MPTP inh -1, GPR7 antagonist -8, OX1R antag-2 79*, CHO parental Ca -32, OX1R HTRF confirm 36 and CHO-K1 HTRF cnt 3.
`CCN(CCCNC(=O)C1CCN(S(=O)(=O)c2cccc3nonc23)CC1)Cc1ccccc1` gave OX1R antag-1 -16, MPTP inh -4, GPR7 antagonist 5, OX1R antag-2 92*, CHO parental Ca -12, OX1R HTRF confirm 29 and CHO-K1 HTRF cnt 44*.
For c1ccc2c(Nc3nc(-c4ccncc4)nc4ccccc34)cccc2c1 the results were OX1R antag-1 -41, MPTP inh 14, GPR7 antagonist -10, OX1R antag-2 30 and CHO parental Ca -28.
Screening CCOc1ccc(N=Nc2c(=O)[nH]n3c(C)cc(C)nc23)cc1 returned OX1R antag-1 -9, MPTP inh 0, GPR7 antagonist -9, OX1R antag-2 149*, CHO parental Ca -2, OX1R HTRF confirm 64* and CHO-K1 HTRF cnt 74*.
Screening CCOC(=O)c1ccc(NS(=O)(=O)c2cccc3nsnc23)cc1 returned OX1R antag-1 1, MPTP inh -1, GPR7 antagonist -10, OX1R antag-2 63 and CHO parental Ca -23.
For c1ccc(-c2cnn3nnnc3n2)cc1 the results were OX1R antag-1 -2, MPTP inh 1, GPR7 antagonist -3, OX1R antag-2 active, CHO parental Ca -8, OX1R HTRF confirm 71* and CHO-K1 HTRF cnt 115*.
`O=C(c1ccc(F)cc1F)N1CCCc2ccccc21` gave MPTP inh 1 and GPR7 antagonist -5.
For COc1ccccc1C(=O)COC(=O)CCNS(=O)(=O)c1ccc(C)c(C)c1 the results were OX1R antag-1 -21, MPTP inh 1, OX1R antag-2 5 and CHO parental Ca -28.
CC(=O)c1cccc(NC(=O)NCCc2c[nH]c3ccccc23)c1 was read as OX1R antag-1 -9, MPTP inh 4, GPR7 antagonist -3, OX1R antag-2 22 and CHO parental Ca -19.
Screening CCN1/C(=C\C(=S)Nc2ccccc2)Sc2ccccc21 returned OX1R antag-1 -27, MPTP inh 0, GPR7 antagonist 10, OX1R antag-2 10 and CHO parental Ca -9.
For Cn1cnnc1Sc1ccc(C(=O)OCC(=O)NCC(F)(F)F)cc1[N+](=O)[O-] the results were OX1R antag-1 -7, MPTP inh 0, GPR7 antagonist -15, OX1R antag-2 78*, CHO parental Ca 9, OX1R HTRF confirm 30 and CHO-K1 HTRF cnt 43*.
For COC(=O)c1cnc(SCc2ccc([N+](=O)[O-])cc2)n1C the results were OX1R antag-1 -19, MPTP inh 1, GPR7 antagonist -4, OX1R antag-2 6 and CHO parental Ca -20.
Screening COc1ccc(OC)c(NC(=O)CSCc2cnn(-c3ccccc3)c2-n2cccc2)c1 returned OX1R antag-1 18, MPTP inh 0, GPR7 antagonist 3, OX1R antag-2 78*, CHO parental Ca -24, OX1R HTRF confirm 77* and CHO-K1 HTRF cnt 1.
COc1ccc(N(C)C(=O)CCS(=O)(=O)c2cccc3nonc23)cc1 was read as OX1R antag-1 -30, MPTP inh 0, GPR7 antagonist 3, OX1R antag-2 117*, CHO parental Ca -14, OX1R HTRF confirm 46 and CHO-K1 HTRF cnt 49*.
CC(C)OCCCNC(=O)c1ccc2c(c1)S(=O)(=O)c1ccccc1C2=O was read as OX1R antag-1 -15, MPTP inh 2, GPR7 antagonist -7, OX1R antag-2 85*, CHO parental Ca -11, OX1R HTRF confirm 45 and CHO-K1 HTRF cnt 41*.
For COc1cc(/C=N/NC(=O)c2ccccc2O)ccc1OC(=O)CC1SC(=O)NC1=O (configuration not stated) the results were OX1R antag-1 -22, MPTP inh 2, GPR7 antagonist -4, OX1R antag-2 96*, CHO parental Ca -4, OX1R HTRF confirm 16 and CHO-K1 HTRF cnt 7.
Screening CCn1c(C)[n+](CCOC(C)=O)c2cc(Cl)c(Cl)cc21 returned OX1R antag-1 -9, MPTP inh 0, GPR7 antagonist -5, OX1R antag-2 88*, CHO parental Ca 4, OX1R HTRF confirm 24 and CHO-K1 HTRF cnt 5.
